{
  "source": "paper PMC2682635",
  "about": "(Psychopharmacology, 2009)",
  "key": {"baboons [1]": {"system": "baboons", "test": "Food-maintained operant behavior procedure", "assay_type": "in vivo, Papio anubis", "in_short": "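Test compound or vehicle was diluted in water to 150 ml total and infused intragastrically. Sessions started at 9:00 am right after dosing. Food pellets were available 20 h/day on a fixed-ratio schedule via a Lindsley operandum. Pellets earned were counted in ten 2-h bins up to 20 h. Analysis was repeated-measures two-way ANOVA (dose × time), p<0.05.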"}, "baboons [2]": {"system": "baboons", "test": "Fine-motor task", "assay_type": "in vivo, Papio anubis"}, "baboons [3]": {"system": "baboons", "test": "30-min continuous behavioral observation session", "assay_type": "in vivo, Papio anubis", "settings": "60 to 90 min after drug"}, "baboons [4]": {"system": "baboons", "test": "Paper and pencil behavioral checklists", "assay_type": "in vivo, Papio anubis"}, "[5]": {"settings": "baboon"}, "rhesus monkeys": {"system": "rhesus monkeys", "settings": "food-maintained operant procedure; ref McMahon et al. 2003; cited from earlier work"}, "in vivo": {"test": "in vivo", "settings": "plasma, po"}, "[6]": {"settings": "humans, 25 mg/kg 1,4-BD; ref Thai et al. 2006; cited from earlier work"}, "[7]": {"settings": "humans, 25 mg/kg 1,4-BD; ref Thai et al. 2006; cited from earlier work", "remark": "listed apart in the source"}},
  "note": "Several values for one entry are separate records, joined by “and”; a condition that tells them apart may be missing. Identical values can stand only once. Like-named read-outs stand apart in the source and are kept apart here.",
  "data": [
    {"smiles": "OCCCCO", "note": "[1,4-BD, 1,4-butanediol]", "values": [
      {"measurement": "Food-maintained behavior compared to vehicle", "setting": "baboons [1]; 56 mg/kg, 4 h after administration, p<0.05", "result": "increases"},
      {"measurement": "Food-maintained behavior compared to vehicle", "setting": "baboons [1]; 180 mg/kg, 2 h after administration, p<0.001", "result": "decreased"},
      {"measurement": "Food-maintained behavior compared to vehicle", "setting": "baboons [1]; 180 mg/kg, 4 h after administration", "result": "decreased"},
      {"measurement": "Food-maintained behavior compared to vehicle", "setting": "baboons [1]; 240 mg/kg, 2 h postadministration, p<0.001", "result": "decreased"},
      {"measurement": "Food-maintained behavior compared to vehicle", "setting": "baboons [1]; 240 mg/kg, 4 h postadministration, p<0.05", "result": "decreased"},
      {"measurement": "Time food-maintained behavior was suppressed after administration", "setting": "baboons [1]; high doses", "result": 4, "unit": "h"},
      {"measurement": "Duration to complete the fine-motor task", "setting": "baboons [2]; 180 mg/kg, 60 min postadministration, p<0.001", "result": "significantly increased"},
      {"measurement": "Duration to complete the fine-motor task", "setting": "baboons [2]; 180 mg/kg, 120 min postadministration, p<0.001", "result": "significantly increased"},
      {"measurement": "Completion of the fine-motor task", "setting": "baboons [2]; 240 mg/kg", "result": "all subjects failed to complete the task within the maximum time of 120 s"},
      {"measurement": "Duration to complete the fine-motor task", "setting": "baboons [2]; 240 mg/kg, 120 min postadministration, p<0.001", "result": "significantly increased"},
      {"measurement": "Duration to complete the fine-motor task", "setting": "baboons [2]; any dose, 30-min postadministration", "result": "did not alter"},
      {"measurement": "Frequency of scratch/groom compared to vehicle", "setting": "baboons [3]; 56 mg/kg", "result": "increased"},
      {"measurement": "Frequency of ataxia compared to vehicle", "setting": "baboons [3]; 180 mg/kg", "result": "significantly increased"},
      {"measurement": "Frequency of scratch/groom compared to vehicle", "setting": "baboons [3]; 180 mg/kg", "result": "increased"},
      {"measurement": "Frequency of tremor/jerks compared to vehicle", "setting": "baboons [3]; 180 mg/kg", "result": "significantly increased"},
      {"measurement": "Frequency of vomit/retch compared to vehicle", "setting": "baboons [3]; 180 mg/kg", "result": "significantly increased"},
      {"measurement": "Duration of lip droop compared to vehicle", "setting": "baboons [3]; 240 mg/kg", "result": "significantly increased"},
      {"measurement": "Frequency of ataxia compared to vehicle", "setting": "baboons [3]; 240 mg/kg", "result": "significantly increased"},
      {"measurement": "Frequency of tremor/jerks compared to vehicle", "setting": "baboons [3]; 240 mg/kg", "result": "significantly increased"},
      {"measurement": "Frequency of vomit/retch compared to vehicle", "setting": "baboons [3]; 240 mg/kg", "result": "significantly increased"},
      {"measurement": "Time lying down compared to vehicle", "setting": "baboons [3]; 240 mg/kg", "result": "significantly increased"},
      {"measurement": "Duration of effects in ≥50% of subjects, ataxia", "setting": "baboons [4]; 180 mg/kg IG", "result": 4.0, "unit": "h"},
      {"measurement": "Duration of effects in ≥50% of subjects, lip droop", "setting": "baboons [4]; 180 mg/kg IG", "result": 2.5, "unit": "h"},
      {"measurement": "Duration of effects in ≥50% of subjects, tremor/jerk", "setting": "baboons [4]; 180 mg/kg IG", "result": 5.0, "unit": "h"},
      {"measurement": "Duration of effects in ≥50% of subjects, vomit", "setting": "baboons [4]; 180 mg/kg IG", "result": 2.5, "unit": "h"},
      {"measurement": "Number of subjects at maximal effect, ataxia", "setting": "baboons [4]; 180 mg/kg IG", "result": "4/4"},
      {"measurement": "Number of subjects at maximal effect, lip droop", "setting": "baboons [4]; 180 mg/kg IG", "result": "2/4"},
      {"measurement": "Number of subjects at maximal effect, tremor/jerk", "setting": "baboons [4]; 180 mg/kg IG", "result": "4/4"},
      {"measurement": "Number of subjects at maximal effect, vomit", "setting": "baboons [4]; 180 mg/kg IG", "result": "3/4"},
      {"measurement": "Recovery of baseline (100% of subjects), ataxia", "setting": "baboons [4]; 180 mg/kg IG", "result": 7.0, "unit": "h"},
      {"measurement": "Recovery of baseline (100% of subjects), lip droop", "setting": "baboons [4]; 180 mg/kg IG", "result": 4.0, "unit": "h"},
      {"measurement": "Recovery of baseline (100% of subjects), tremor/jerk", "setting": "baboons [4]; 180 mg/kg IG", "result": 7.5, "unit": "h"},
      {"measurement": "Recovery of baseline (100% of subjects), vomit", "setting": "baboons [4]; 180 mg/kg IG", "result": 7.5, "unit": "h"},
      {"measurement": "Time to maximal effects, ataxia", "setting": "baboons [4]; 180 mg/kg IG", "result": 2.0, "unit": "h"},
      {"measurement": "Time to maximal effects, lip droop", "setting": "baboons [4]; 180 mg/kg IG", "result": "2 h and 2.0 h"},
      {"measurement": "Time to maximal effects, tremor/jerk", "setting": "baboons [4]; 180 mg/kg IG", "result": 1.0, "unit": "h"},
      {"measurement": "Time to maximal effects, vomit", "setting": "baboons [4]; 180 mg/kg IG", "result": 2.5, "unit": "h"},
      {"measurement": "Duration of effects in ≥50% of subjects, ataxia", "setting": "baboons [4]; 240 mg/kg IG", "result": 4.0, "unit": "h"},
      {"measurement": "Duration of effects in ≥50% of subjects, lip droop", "setting": "baboons [4]; 240 mg/kg IG", "result": 3.5, "unit": "h"},
      {"measurement": "Duration of effects in ≥50% of subjects, tremor/jerk", "setting": "baboons [4]; 240 mg/kg IG", "result": 6.0, "unit": "h"},
      {"measurement": "Duration of effects in ≥50% of subjects, vomit", "setting": "baboons [4]; 240 mg/kg IG", "result": 1.0, "unit": "h"},
      {"measurement": "Number of subjects at maximal effect, ataxia", "setting": "baboons [4]; 240 mg/kg IG", "result": "4/4"},
      {"measurement": "Number of subjects at maximal effect, lip droop", "setting": "baboons [4]; 240 mg/kg IG", "result": "3/4"},
      {"measurement": "Number of subjects at maximal effect, tremor/jerk", "setting": "baboons [4]; 240 mg/kg IG", "result": "4/4"},
      {"measurement": "Number of subjects at maximal effect, vomit", "setting": "baboons [4]; 240 mg/kg IG", "result": "3/4"},
      {"measurement": "Recovery of baseline (100% of subjects), ataxia", "setting": "baboons [4]; 240 mg/kg IG", "result": 6.0, "unit": "h"},
      {"measurement": "Recovery of baseline (100% of subjects), lip droop", "setting": "baboons [4]; 240 mg/kg IG", "result": 5.0, "unit": "h"},
      {"measurement": "Recovery of baseline (100% of subjects), tremor/jerk", "setting": "baboons [4]; 240 mg/kg IG", "result": 8.0, "unit": "h"},
      {"measurement": "Recovery of baseline (100% of subjects), vomit", "setting": "baboons [4]; 240 mg/kg IG", "result": 7.5, "unit": "h"},
      {"measurement": "Time to maximal effects, ataxia", "setting": "baboons [4]; 240 mg/kg IG", "result": 2.0, "unit": "h"},
      {"measurement": "Time to maximal effects, lip droop", "setting": "baboons [4]; 240 mg/kg IG", "result": "1−2 h and 1 h and 1.0 h"},
      {"measurement": "Time to maximal effects, tremor/jerk", "setting": "baboons [4]; 240 mg/kg IG", "result": 2.0, "unit": "h"},
      {"measurement": "Time to maximal effects, vomit", "setting": "baboons [4]; 240 mg/kg IG", "result": 1.0, "unit": "h"},
      {"measurement": "Time at which lip droop continued in half of the subjects", "setting": "baboons [4]; 180 and 240 mg/kg", "result": "2.5−3.5 h"},
      {"measurement": "Time postadministration by which lip droop was no longer observed", "setting": "baboons [4]; 180 and 240 mg/kg", "result": "≤ 5", "unit": "h"},
      {"measurement": "Return to baseline for all observed behavioral effects, time postadministration", "setting": "baboons [4]; baboon (Papio anubis), in vivo, oral", "result": "7−8 h"},
      {"measurement": "Maximum concentrations of 1,4-BD (range)", "setting": "[5]; 32 mg/kg 1,4-BD", "result": "0.48 to 0.69", "unit": "µg/mL"},
      {"measurement": "T1/2 for GHB in plasma relative to T1/2 of 1,4-BD (fold longer)", "setting": "[5]; 100 mg/kg 1,4-BD", "result": "five"},
      {"measurement": "T1/2 for GHB in plasma relative to T1/2 of 1,4-BD (fold longer)", "setting": "[5]; 180 mg/kg 1,4-BD", "result": "sevenfold"},
      {"measurement": "Time after administration at which response rate was decreased", "setting": "rhesus monkeys", "result": 150, "unit": "min"},
      {"measurement": "AUC", "setting": "in vivo; monkey, 32 mg/kg", "result": 33.4, "unit": "µM·h"},
      {"measurement": "Cmax", "setting": "in vivo; monkey, 32 mg/kg", "result": "5.3 to 7.7", "unit": "µM"},
      {"measurement": "half-life", "setting": "in vivo; monkey, 32 mg/kg", "result": 248, "unit": "min"},
      {"measurement": "AUC", "setting": "in vivo; monkey, 100 mg/kg", "result": 612, "unit": "µM·h"},
      {"measurement": "Cmax", "setting": "in vivo; monkey, 100 mg/kg", "result": "47.8 to 590", "unit": "µM"},
      {"measurement": "half-life", "setting": "in vivo; monkey, 100 mg/kg", "result": 35.3, "unit": "min"},
      {"measurement": "AUC", "setting": "in vivo; monkey, 180 mg/kg", "result": 942, "unit": "µM·h"},
      {"measurement": "Cmax", "setting": "in vivo; monkey, 180 mg/kg", "result": "289 to 1100", "unit": "µM"},
      {"measurement": "half-life", "setting": "in vivo; monkey, 180 mg/kg", "result": 42.7, "unit": "min"},
      {"measurement": "Tmax", "setting": "in vivo", "result": 30, "unit": "min"},
      {"measurement": "half-life", "setting": "in vivo; 100 mg/kg", "result": "< 60", "unit": "min"},
      {"measurement": "half-life", "setting": "in vivo; 180 mg/kg", "result": "< 60", "unit": "min"},
      {"measurement": "Maximum concentration of GHB, range", "setting": "[6]", "result": "22.2−85.7 μg/ml"},
      {"measurement": "Mean maximum concentration of GHB", "setting": "[6]", "result": 45.6, "unit": "µg/mL"},
      {"measurement": "Maximum concentration of 1,4-BD, range", "setting": "[7]", "result": "0.33−14.4 μg/ml"},
      {"measurement": "Mean maximum concentration of 1,4-BD", "setting": "[7]", "result": 3.84, "unit": "µg/mL"}
    ]}
  ]
}
